Rev-RRE block = disrupts HIV-1 Rev binding to RRE RNA; 97,000 compounds, 0.79% hits; Rev peptide-RRE RNA binding, FRET; inhibition, % at 8 µM;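 active means inhibition above the screen-wide mean plus 3 SD, cut at about 35% in these data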;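 further: 0% = median DMSO wells and 100% = median Neomycin B control wells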
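Test system: Cy5-tagged RRE RNA duplex with fluorescein-tagged Rev peptide | Read-out: % inhibition of FRET ratio versus controls | Probe or stimulus: Labelled Rev peptide | Incubation: 5 min RNA-compound premix plus 15 min binding step, 25 °C | Technique: FRET fluorescence readout | Benchmarks: DMSO low control, neomycin B high control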
ERa coact inh = blocks coactivator binding to human estrogen receptor alpha | 86,000 compounds, 1.7% hits | P03372 | TR-FRET ER-alpha LBD / SRC-1 peptide, estradiol-bound | inhibition, % at 25.6 µM; in the data active means inhibition above about 50%;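 further: 0% = receptor plus peptide control and 100% = peptide only without receptor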
ERb coact inh = blocks coactivator binding to human estrogen receptor beta | Q92731 | TR-FRET ER-beta LBD / SRC1-Cy5 peptide binding; receptor agonist-loaded with 1 µM estradiol | 86,000 compounds, 1.3% hits | inhibition, % at 25.6 µM | AID 633;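 active means compounds whose percent inhibition of the receptor-coactivator binding signal exceeds about 50% in the single-dose screen, limit read from the data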;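 further: 0% = receptor plus peptide wells without compound and 100% = peptide-only wells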
Target sequence (Q92731 whole entry, looked up, the tested form may be a part): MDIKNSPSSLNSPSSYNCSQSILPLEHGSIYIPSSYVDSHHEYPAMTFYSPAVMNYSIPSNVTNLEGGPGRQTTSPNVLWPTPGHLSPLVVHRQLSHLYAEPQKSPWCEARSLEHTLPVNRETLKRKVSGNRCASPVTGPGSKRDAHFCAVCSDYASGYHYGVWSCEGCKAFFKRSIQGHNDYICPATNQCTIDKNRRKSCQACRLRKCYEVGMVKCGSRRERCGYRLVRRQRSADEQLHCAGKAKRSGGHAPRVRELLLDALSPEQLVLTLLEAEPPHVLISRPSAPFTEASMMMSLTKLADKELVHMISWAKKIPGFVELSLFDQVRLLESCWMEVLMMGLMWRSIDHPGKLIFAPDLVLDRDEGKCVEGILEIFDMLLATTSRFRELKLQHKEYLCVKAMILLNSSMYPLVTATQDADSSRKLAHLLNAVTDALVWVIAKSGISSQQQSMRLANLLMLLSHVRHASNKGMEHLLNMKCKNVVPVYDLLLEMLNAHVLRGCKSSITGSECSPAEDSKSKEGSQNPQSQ
FAK blocker = FAK (human) kinase inhibition; Q05397; biochemical FAK kinase activity assay; inhibition, %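 (tested at 7 µM)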; 97,000 compounds, 0.84% hits; AID 727;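 further: 0% = DMSO and 100% = reference compound high control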
Smad3 FoxH1 inh = inhibitors of human Smad3 transcription factor binding; P84022; inhibition, % at 25 µM; AID 630; 88,000 compounds, 0.29% hits; TR-FRET Smad3/Dy647-FoxH1 peptide binding, europium anti-His;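 active means compounds that reduce the energy-transfer binding signal between the protein and its labelled peptide by more than half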;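 further: 0% = Smad3 plus labelled peptide maximal FRET and 100% = peptide-only background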
ERa SRC1 pot = enhances coactivator binding to human estrogen receptor alpha; AID 639; TR-FRET ERalpha-LBD/SRC-Cy5 coactivator binding, 2 h; 100 = basal binding, no effect; 86,000 compounds, 1.3% hits; P03372; coactivator binding (% of control), % at 25.6 µM; in the data active means activity above about 200%;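 further: binding measured in presence of low estradiol as agonist stimulus; 0% = peptide alone without receptor and 100% = receptor with peptide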
FAK inh confirm = FAK (human) inhibition confirmed. shares compounds with FAK blocker. FAK kinase biochemical inhibition assay. inhibition, % at 7 µM. 750 compounds, 28% hits
Active calls of the source: *; · = no result given; [ ] = dose if it differs, or a comment. An excerpt weighted towards active compounds, which were near 4% of everything screened. Unless noted, no stated cut-off is given here; in the data, active means inhibition above about 19%; inactive means the rest.

SMILES	Rev-RRE block	ERa coact inh	ERb coact inh	FAK blocker	Smad3 FoxH1 inh	ERa SRC1 pot	FAK inh confirm
Cc1ccc(C(=O)COC(=O)c2ccc3c(c2)C(=O)N(c2cccc4ncccc24)C3=O)cc1C	12	·	·	39*	·	·	23*
CCC(CC)C(=O)NCCc1ccc(OC)c(OC)c1	9	1	8	-2	-10	81	·
Cc1nnc(NC(=O)CSc2ncnc3c2cnn3-c2ccccc2C)s1	1	·	·	30*	·	·	2
N=C(N)SCCCN	·	·	·	·	-16	·	·
Cc1ccc(Cl)cc1NC1=C/C(=N\S(=O)(=O)c2cccs2)c2ccccc2C1=O	5	·	·	32*	·	·	23*
Cc1ccc(C2/C(=C(/O)c3ccccc3)C(=O)C(=O)N2CCN2CCOCC2)o1 (stereo not given)	3	-6	2	0	1	104	·
CC1CCN(c2nc(-c3ccccc3O)nc3ccccc23)CC1	16	39	46	-2	4	471*[fluorescence artefact?]	·
CCOC(=O)C1(S(=O)(=O)c2ccc(Cl)cc2)CCN(Cc2ccc(C)cc2)CC1	13	·	·	0	·	·	·
Brc1cccc(-c2nc(-c3ccncc3)no2)c1	·	2	6	·	-22	84	·
O=C(/C=C/c1ccccc1)c1ccccc1	·	2	-5	·	9	102	·
COc1ccc(-c2cc(=O)c3ccccc3s2)cc1	12	4	4	17	15	103	·
O=C(NC1CCCCC1)C(c1ccccc1)N(C(=O)Cc1ccsc1)c1ccccc1 (stereo not given)	5	·	·	0	·	·	·
Cc1ccc(N2C(=O)[C@@H]3[C@H](C2=O)C2c4ccccc4C=CN2[C@@H]3C(=O)c2ccco2)cc1 (stereo not given in full)	36	·	·	32*	·	·	14
N#Cc1cccc(NC(=O)NCCc2c[nH]c3ccccc23)c1	·	-2	-6	·	8	105	·
CC(C)(C)c1nc(SCC(=O)NCc2ccco2)c2ccccc2n1	6	·	·	38*	·	·	17
CCOC(=O)c1ccc(NC2=CC(=O)C(=O)c3ccccc32)cc1	-3	-1	3	36*	78*	105	35*
CCc1ccc(Cn2nnc(C(=O)NCc3ccccc3OC)c2N)cc1	6	9	6	6	2	206*	·
Fc1ccc(Br)cc1C1C=C(c2cccnc2)Nc2ncnn21 (stereo not given)	22	-6	1	5	0	115	·
COc1cc(C(=O)Nc2ccccc2-c2nnn(CC(N)=O)n2)cc(OC)c1OC	0	·	·	2	·	·	·
O=C(Nc1ccccc1)O/N=C(\c1ccccc1)c1ccccn1	6	·	·	-1	·	·	·
CCCCn1c(=O)[nH]c(=O)c2c1nc(COC(=O)c1c(C)noc1C)n2CCC	5	-1	9	4	1	104	·
COc1ccc2nc3oc(C(=O)NCc4cccs4)cc3cc2c1	-10	·	·	32*	·	·	10
O=c1ccnc(SCc2ccc(Cl)cc2)[nH]1	·	·	·	·	-8	·	·
Cc1ccccc1-n1c(SCc2c(C)noc2C)nnc1-c1ccncc1	7	-21	-3	-2	-8	89	·
Cc1cc(C)n(-c2ncnc3sc4c(c23)CCCC4)n1	1	-3	5	-2	13	103	·
Cc1oc2c(c1C(=O)c1ccccc1)C(=O)C(=O)c1ccccc1-2	4	-14	-7	30*	27	97	22*
NC(=O)CSc1nnc2sc3ccccc3n12	7	1	-8	3	16	109	·
CCN1C(=O)c2cccc3c(S(=O)(=O)NCc4ccco4)ccc1c23	8	-1	-6	21*	-2	108	4

Screening results: PubChem BioAssay, several laboratories
